# Assay results taken from ChEMBL document CHEMBL4311979, “Structural isomers of cinnamic hydroxamic acids block HCV replication via different mechanisms” (Eur J Med Chem, 2019).
# Key:
# [1] = target: T1, Protein deacetylase HDAC6 (Homo sapiens) (UniProt Q9UBN7); experiment: Inhibition of HDAC6 in human HuH7-luc/neo cells assessed as ratio of alphaTubK40ac content to the content of unmodified alpha-tubulin at 1 uM incubated for 24 hrs by Western blot analysis relative to control; format: cell-based
# T1 sequence (whole entry): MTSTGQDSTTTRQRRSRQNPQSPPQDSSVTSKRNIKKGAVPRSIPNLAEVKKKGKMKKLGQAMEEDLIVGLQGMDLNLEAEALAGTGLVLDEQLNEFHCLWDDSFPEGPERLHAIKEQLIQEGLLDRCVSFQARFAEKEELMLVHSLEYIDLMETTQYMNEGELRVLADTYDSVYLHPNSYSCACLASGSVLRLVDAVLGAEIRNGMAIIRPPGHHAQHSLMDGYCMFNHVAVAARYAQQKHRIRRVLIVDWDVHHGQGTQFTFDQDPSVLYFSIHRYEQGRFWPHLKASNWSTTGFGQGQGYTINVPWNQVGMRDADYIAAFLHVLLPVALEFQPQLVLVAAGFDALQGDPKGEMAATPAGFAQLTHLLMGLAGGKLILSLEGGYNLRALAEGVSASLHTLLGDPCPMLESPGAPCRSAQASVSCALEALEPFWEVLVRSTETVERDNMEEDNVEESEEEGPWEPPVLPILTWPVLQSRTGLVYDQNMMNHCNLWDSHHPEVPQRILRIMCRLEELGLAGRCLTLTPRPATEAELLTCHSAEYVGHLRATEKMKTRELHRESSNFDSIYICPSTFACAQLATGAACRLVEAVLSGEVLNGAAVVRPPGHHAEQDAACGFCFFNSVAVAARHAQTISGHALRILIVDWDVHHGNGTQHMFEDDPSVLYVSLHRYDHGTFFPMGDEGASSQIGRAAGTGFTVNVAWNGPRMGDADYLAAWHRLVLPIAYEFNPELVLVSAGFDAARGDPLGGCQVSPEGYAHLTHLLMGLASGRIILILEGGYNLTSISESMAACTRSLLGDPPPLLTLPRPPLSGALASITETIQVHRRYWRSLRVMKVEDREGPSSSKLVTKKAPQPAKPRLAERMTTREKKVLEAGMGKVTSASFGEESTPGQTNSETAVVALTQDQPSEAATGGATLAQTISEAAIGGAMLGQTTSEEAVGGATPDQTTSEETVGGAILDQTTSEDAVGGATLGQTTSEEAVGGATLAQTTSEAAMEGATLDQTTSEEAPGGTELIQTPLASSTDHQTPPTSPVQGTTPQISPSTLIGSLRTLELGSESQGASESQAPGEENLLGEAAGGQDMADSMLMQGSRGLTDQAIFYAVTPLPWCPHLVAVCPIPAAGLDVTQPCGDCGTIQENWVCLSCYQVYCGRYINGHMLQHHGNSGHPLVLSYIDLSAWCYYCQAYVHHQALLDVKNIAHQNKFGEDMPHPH
# Summary of the method: (§1)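 Huh7-luc/neo cells were dosed after 24 h at 40-50% monolayer and exposed to compound for 24 h at 37 °C in 5% CO2. For α-tubulin and SMC3, cells were PBS-washed and lysed. Histone H3 was acid-extracted: TEB buffer with 0.5% Triton X-100, then 0.2 M HCl overnight at 4 °C, then neutralized. Western blots were blocked in 5% milk/PBST with overnight primary antibody at 4 °C. Values are acetylated/total normalized ratios versus control.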
# [2] = target: T1, Protein deacetylase HDAC6 (Homo sapiens); experiment: Inhibition of HDAC6 in human HuH7-luc/neo cells assessed as ratio of alphaTubK40ac content to the content of unmodified alpha-tubulin at 3 uM incubated for 24 hrs by Western blot analysis relative to control; format: cell-based; summary of the method: as §1
# [3] = target: T2, Histone deacetylase 8 (Homo sapiens) (UniProt Q9BY41); experiment: Inhibition of HDAC8 in human HuH7-luc/neo cells assessed as ratio of SMC3K105/106ac content to the content of unmodified SMC3 at 1 uM incubated for 24 hrs by Western blot analysis relative to control; format: cell-based; summary of the method: as §1
# T2 sequence (whole entry): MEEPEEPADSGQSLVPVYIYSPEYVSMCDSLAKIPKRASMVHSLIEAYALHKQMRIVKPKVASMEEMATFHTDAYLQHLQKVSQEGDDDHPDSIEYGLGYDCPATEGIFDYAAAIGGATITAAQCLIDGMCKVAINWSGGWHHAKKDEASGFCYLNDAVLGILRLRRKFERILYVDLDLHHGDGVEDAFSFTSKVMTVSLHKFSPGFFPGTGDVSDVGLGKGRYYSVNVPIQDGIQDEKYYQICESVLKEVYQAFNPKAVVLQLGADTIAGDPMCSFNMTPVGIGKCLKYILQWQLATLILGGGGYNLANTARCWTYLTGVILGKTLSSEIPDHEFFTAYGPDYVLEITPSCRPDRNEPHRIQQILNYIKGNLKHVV
# [4] = Therapeutic index, ratio of CC50 for human HuH7 cells to EC50 for HCV infected in human HuH7-luc/neo cells; format: toxicity, cell-based; conditions: HuH7 cells (CC50) and HCV-infected HuH7-luc/neo cells (EC50)
# [5] = target: T3, Histone deacetylase 1/2/3 (Homo sapiens) (UniProt Q13547+O15379+Q92769); experiment: Inhibition of HDAC1/2/3 in human HuH7-luc/neo cells assessed as ratio of H3K9/14ac content to the content of unmodified histone H3 at 1 uM incubated for 24 hrs by Western blot analysis relative to control; format: cell-based; summary of the method: as §1
# [6] = target: T2, Histone deacetylase 8 (Homo sapiens); experiment: Inhibition of HDAC8 in human HuH7-luc/neo cells assessed as ratio of SMC3K105/106ac content to the content of unmodified SMC3 at 3 uM incubated for 24 hrs by Western blot analysis relative to control; format: cell-based; summary of the method: as §1
# Hepatitis C virus = experiment: Antiviral activity against HCV infected in human HuH7-luc/neo cells assessed as inhibition of viral replicon propagation incubated for 3 days by luciferase reporter gene assay; format: functional, organism-based, Hepacivirus hominis; conditions: 72 h
# Summary of the method: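 Huh7-luc/neo cells carrying a full-length HCV replicon with a luciferase gene. Cells were reseeded without G418 and dosed at 30-40% monolayer (48 h) over a range of concentrations. Incubation was 72 h at 37 °C in 5% CO2. Cells were then PBS-washed and lysed, and luciferase chemiluminescence was read. EC50 is the mean and standard deviation of at least four independent experiments.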
# [7] = target: T3, Histone deacetylase 1/2/3 (Homo sapiens); experiment: Inhibition of HDAC1/2/3 in human HuH7-luc/neo cells assessed as ratio of H3K9/14ac content to the content of unmodified histone H3 at 3 uM incubated for 24 hrs by Western blot analysis relative to control; format: cell-based; summary of the method: as §1
# [8] = Cytotoxicity against human HuH7 cells assessed as reduction in cell viability incubated for 3 days by MTT assay; format: cell-based, Huh-7
# Summary of the method: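 Huh7 cells were reseeded and dosed over a range of concentrations after 24 h (30-40% monolayer). Incubation was three days at 37 °C in 5% CO2, and viability was read by MTT. CC50 is the mean and standard deviation of at least six independent experiments.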
# [9] = target: T2, Histone deacetylase 8 (Homo sapiens); experiment: Inhibition of HDAC8 in human HuH7-luc/neo cells assessed as ratio of SMC3K105/106ac content to the content of unmodified SMC3 at 10 uM incubated for 24 hrs by Western blot analysis relative to control; format: cell-based; summary of the method: as §1
# [10] = target: T2, Histone deacetylase 8 (Homo sapiens); experiment: Inhibition of HDAC8 in human HuH7-luc/neo cells assessed as ratio of SMC3K105/106ac content to the content of unmodified SMC3 at 0.1 uM incubated for 24 hrs by Western blot analysis relative to control; format: cell-based; summary of the method: as §1
# [11] = target: T2, Histone deacetylase 8 (Homo sapiens); experiment: Inhibition of HDAC8 in human HuH7-luc/neo cells assessed as ratio of SMC3K105/106ac content to the content of unmodified SMC3 at 0.3 uM incubated for 24 hrs by Western blot analysis relative to control; format: cell-based; summary of the method: as §1
# [12] = target: T3, Histone deacetylase 1/2/3 (Homo sapiens); experiment: Inhibition of HDAC1/2/3 in human HuH7-luc/neo cells assessed as ratio of H3K9/14ac content to the content of unmodified histone H3 at 0.3 uM incubated for 24 hrs by Western blot analysis relative to control; format: cell-based; summary of the method: as §1
# [13] = target: T1, Protein deacetylase HDAC6 (Homo sapiens); experiment: Inhibition of HDAC6 in human HuH7-luc/neo cells assessed as ratio of alphaTubK40ac content to the content of unmodified alpha-tubulin at 0.3 uM incubated for 24 hrs by Western blot analysis relative to control; format: cell-based; summary of the method: as §1
fold change (FC) [1],fold change (FC) [2],fold change (FC) [3],fold change (FC) [5],fold change (FC) [6],EC50 (Hepatitis C virus) [µM],fold change (FC) [7],fold change (FC) [9],fold change (FC) [10],fold change (FC) [11],fold change (FC) [12],fold change (FC) [13],SMILES,selectivity ratio [4],CC50 at 72 h [8] [µM]
0.64,0.8,1.98,2.39,3.17,0.32,4.34,3.78,1.84,2.03,,,O=C(/C=C/c1ccccc1OCCc1ccccc1)NO,260,83
3.53,4.34,,8.55,0.7,0.3,11.2,0.58,,,,,O=C(/C=C/c1cccc(OCCc2ccccc2)c1)NO,41,12
3.73,6.35,,11.2,0.84,0.063,15.4,1.13,,,4.04,0.86,O=C(/C=C/c1ccc(OCCOc2ccccc2)cc1)NO,91,5.7
0.75,1.45,,1.16,,1.1,1.56,,,,,,COc1ccccc1/C=C/C(=O)NO,27,30
3.57,5.1,,1.35,,0.56,1.85,,,,,0.55,COc1ccc(/C=C/C(=O)NO)cc1,27,15
2.46,1.99,1.61,0.95,2.16,0.25,1.48,3.14,1.51,1.19,,,O=C(/C=C/c1ccccc1OCc1ccccc1)NO,120,31
7.34,10.6,,8.42,0.82,0.18,14.1,0.83,,,,,O=C(/C=C/c1cccc(OCc2ccccc2)c1)NO,37,6.6
0.74,1.01,2.15,0.9,2.66,0.4,1.46,3.14,1.7,2.03,0.62,,O=C(/C=C/c1ccccc1Oc1ccccc1)NO,165,66
4.92,8.86,,4.23,0.93,0.042,4.83,0.67,,,,1.63,O=C(/C=C/c1ccc(OCc2ccccc2)cc1)NO,240,9.9
2.22,2.58,,1.69,0.83,0.054,2.58,0.73,,,1.53,2.09,O=C(/C=C/c1ccc(Oc2ccccc2)cc1)NO,370,20
2.58,3.79,,1.75,0.54,0.4,1.9,1.02,,,1.27,1.54,O=C(/C=C/c1cccc(Oc2ccccc2)c1)NO,50,20
0.5,0.69,2.14,1.47,3.18,0.37,1.94,2.87,1.58,2.07,,,O=C(/C=C/c1ccccc1OCCOc1ccccc1)NO,120,45
3.33,7.72,,7.5,0.89,0.11,20.2,1.44,,,,,O=C(/C=C/c1cccc(OCCOc2ccccc2)c1)NO,55,6
0.5,2.55,,9,0.52,0.13,9.6,0.41,,,4.3,0.52,O=C(/C=C/c1ccc(OCCc2ccccc2)cc1)NO,120,16
2.13,3.3,,1.45,,0.57,1.69,,,,,,COc1cccc(/C=C/C(=O)NO)c1,30,17
